Results: ChEMBL document CHEMBL1126568, “Nucleosides and nucleotides. 122. 2'-C-cyano-2'-deoxy-1-beta-D-arabinofuranosylcytosine and its derivatives. A new class of nucleoside with a broad antitumor spectrum” (J Med Chem, 1993)

Key:
Assay type in all cases: functional
Mus musculus [1] = assay: Tested for 60-day survivors after administration at 20 mg/kg orally in M5076 mouse reticulum cell sarcoma; settings: route oral
In short: (§1)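 Female BD2F1 mice were implanted s.c. with 1 × 10^6 M5076 cells and dosed orally on days 1, 4, 7, 10, 13 and 16. Vehicle was saline or 5% DMA in 0.5% CMC. Groups had six mice (three at 400 mg/kg), with nine untreated controls. The number of mice alive at 60 days was counted.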

Mus musculus [2] = assay: Weight change in M5076 mouse reticulum cell sarcoma after administration at 30 mg/kg orally; settings: route oral
In short: (§2)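 Mice were female BD2F1 bearing s.c. M5076 sarcoma (1 × 10^6 cells) and given oral drug on days 1, 4, 7, 10, 13 and 16. Body weight change (g) = average body weight on day 20 minus average on day 1.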

Mus musculus [3] = assay: Weight change in M5076 mouse reticulum cell sarcoma after administration at 20 mg/kg orally; settings: route oral; in short: as §2
Mus musculus [4] = assay: Tested for 60-day survivors after administration at 50 mg/kg orally in M5076 mouse reticulum cell sarcoma; settings: route oral; in short: as §1
Mus musculus [5] = assay: Percent inhibition against M5076 mouse reticulum cell sarcoma after administration at 20 mg/kg orally on day 20; settings: M5076, 480 h, route oral
In short: (§3)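 Female BD2F1 mice (7-8 weeks, 20-25 g) were given 1 × 10^6 viable M5076 cells s.c. in the axillary region. Drug in saline or 5% DMA/0.5% CMC was given orally on days 1, 4, 7, 10, 13 and 16, with six mice per group and untreated controls. Tumor volume = 0.5 × length × width². Inhibition on day 20 = (1 − Vt/Vc) × 100.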

Mus musculus [6] = assay: Percent treated was determined after administration at 20 mg/kg orally; settings: route oral
In short: (§4)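 In female BD2F1 mice bearing s.c. M5076 sarcoma (1 × 10^6 cells), drug was given orally on days 1, 4, 7, 10, 13 and 16, with six mice per treated group and nine untreated controls. T/C (%) = median survival day of treated mice / median survival day of untreated controls × 100.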

Mus musculus [7] = assay: Percent inhibition against M5076 mouse reticulum cell sarcoma after administration at 30 mg/kg orally on day 20; settings: M5076, 480 h, route oral; in short: as §3
Mus musculus [8] = assay: Percent treated was determined after administration at 50 mg/kg orally; settings: route oral; in short: as §4
Mus musculus [9] = assay: Percent inhibition against M5076 mouse reticulum cell sarcoma after administration at 10 mg/kg orally on day 20; settings: M5076, 480 h, route oral; in short: as §3
Mus musculus [10] = assay: Percent treated was determined after administration at 10 mg/kg orally; settings: route oral; in short: as §4
Mus musculus [11] = assay: Tested for 60-day survivors after administration at 40 mg/kg orally in M5076 mouse reticulum cell sarcoma; settings: route oral; in short: as §1
Mus musculus [12] = assay: Weight change in M5076 mouse reticulum cell sarcoma after administration at 40 mg/kg orally; settings: route oral; in short: as §2
Mus musculus [13] = assay: Weight change in M5076 mouse reticulum cell sarcoma after administration at 10 mg/kg orally; settings: route oral; in short: as §2
Mus musculus [14] = assay: Percent inhibition against M5076 mouse reticulum cell sarcoma after administration at 40 mg/kg orally on day 20; settings: M5076, 480 h, route oral; in short: as §3
Mus musculus [15] = assay: Weight change in M5076 mouse reticulum cell sarcoma after administration at 50 mg/kg orally; settings: route oral; in short: as §2
Mus musculus [16] = assay: Percent treated was determined after administration at 30 mg/kg orally; settings: route oral; in short: as §4
Mus musculus [17] = assay: Percent inhibition against M5076 mouse reticulum cell sarcoma after administration at 50 mg/kg orally on day 20; settings: M5076, 480 h, route oral; in short: as §3
Mus musculus [18] = assay: Tested for 60-day survivors after administration at 30 mg/kg orally in M5076 mouse reticulum cell sarcoma; settings: route oral; in short: as §1
Mus musculus [19] = assay: Tested for 60-day survivors after administration at 10 mg/kg orally in M5076 mouse reticulum cell sarcoma; settings: route oral; in short: as §1
Mus musculus [20] = assay: Percent treated was determined after administration at 40 mg/kg orally; settings: route oral; in short: as §4

**Q.** How did the Survivors (Mus musculus [1]) turn out when `O=c1[nH]cc(F)c(=O)[nH]1` [FLUOROURACIL] was run?
**A.** 6

**Q.** What about the Weight change (Mus musculus [2]) of the same molecule?
**A.** 2.4 g

**Q.** And the Weight change (Mus musculus [3])?
**A.** 2.2 g

**Q.** What about the Survivors (Mus musculus [4]) of the same molecule?
**A.** 6

**Q.** What about the inhibition in vivo at 20 mg/kg (Mus musculus [5]) of the same molecule?
**A.** 6%

**Q.** And the T/C (Mus musculus [6])?
**A.** 85%

**Q.** And the inhibition in vivo at 30 mg/kg (Mus musculus [7])?
**A.** 9%

**Q.** And the T/C (Mus musculus [8])?
**A.** 79%

**Q.** And the inhibition in vivo at 10 mg/kg (Mus musculus [9])?
**A.** 1%

**Q.** And the T/C (Mus musculus [10])?
**A.** 94%

**Q.** And the Survivors (Mus musculus [11])?
**A.** 6

**Q.** What about the Weight change (Mus musculus [12]) of the same molecule?
**A.** 2.1 g

**Q.** What about the Weight change (Mus musculus [13]) of the same molecule?
**A.** 2.4 g

**Q.** And the inhibition in vivo at 40 mg/kg (Mus musculus [14])?
**A.** 17%

**Q.** What about the Weight change (Mus musculus [15]) of the same molecule?
**A.** 1.4 g

**Q.** And the T/C (Mus musculus [16])?
**A.** 86%

**Q.** And the inhibition in vivo at 50 mg/kg (Mus musculus [17])?
**A.** 28%

**Q.** What about the Survivors (Mus musculus [18]) of the same molecule?
**A.** 6

**Q.** What about the Survivors (Mus musculus [19]) of the same molecule?
**A.** 6

**Q.** And the T/C (Mus musculus [20])?
**A.** 79%
